ChEMBL document CHEMBL3414433, “Discovery and profiling of a selective and efficacious Syk inhibitor” (J Med Chem, 2015)

Columns and labels:
[1] = target: T1, Tyrosine-protein kinase SYK (Homo sapiens, UniProt P43405); assay: Inhibition of Syk in anti-igM stimulated human Ramos B cells assessed as phospho-BLNK level preincubated for 30 mins followed by anti-IgM stimulation measured after 15 mins by flow cytometric analysis; assay type: cell-based
[2] = target: T1, Tyrosine-protein kinase SYK; assay: Inhibition of Syk in anti-CD32 stimulated CD14+ human monocytes assessed as phospho-SLP76 level preincubated for 30 mins followed by anti-CD32 stimulation measured after 5 mins by flow cytometric analysis
[3] = Cytotoxicity against C57BL/6 mouse bone marrow cells assessed as growth inhibition preincubated for 4 days followed by [3H]-thymidine addition measured after 5 hrs by betaplate counting analysis; assay type: cell-based, Bone marrow cell
[4] = target: Voltage-gated inwardly rectifying potassium channel KCNH2 (Homo sapiens, UniProt Q12809); assay: Inhibition of human ERG expressed in CHO cells by automated Qpatch clamp assay; assay type: cell-based
Voltage-gated inwardly rectifying potassium channel KCNH2, sequence (Q12809 whole entry): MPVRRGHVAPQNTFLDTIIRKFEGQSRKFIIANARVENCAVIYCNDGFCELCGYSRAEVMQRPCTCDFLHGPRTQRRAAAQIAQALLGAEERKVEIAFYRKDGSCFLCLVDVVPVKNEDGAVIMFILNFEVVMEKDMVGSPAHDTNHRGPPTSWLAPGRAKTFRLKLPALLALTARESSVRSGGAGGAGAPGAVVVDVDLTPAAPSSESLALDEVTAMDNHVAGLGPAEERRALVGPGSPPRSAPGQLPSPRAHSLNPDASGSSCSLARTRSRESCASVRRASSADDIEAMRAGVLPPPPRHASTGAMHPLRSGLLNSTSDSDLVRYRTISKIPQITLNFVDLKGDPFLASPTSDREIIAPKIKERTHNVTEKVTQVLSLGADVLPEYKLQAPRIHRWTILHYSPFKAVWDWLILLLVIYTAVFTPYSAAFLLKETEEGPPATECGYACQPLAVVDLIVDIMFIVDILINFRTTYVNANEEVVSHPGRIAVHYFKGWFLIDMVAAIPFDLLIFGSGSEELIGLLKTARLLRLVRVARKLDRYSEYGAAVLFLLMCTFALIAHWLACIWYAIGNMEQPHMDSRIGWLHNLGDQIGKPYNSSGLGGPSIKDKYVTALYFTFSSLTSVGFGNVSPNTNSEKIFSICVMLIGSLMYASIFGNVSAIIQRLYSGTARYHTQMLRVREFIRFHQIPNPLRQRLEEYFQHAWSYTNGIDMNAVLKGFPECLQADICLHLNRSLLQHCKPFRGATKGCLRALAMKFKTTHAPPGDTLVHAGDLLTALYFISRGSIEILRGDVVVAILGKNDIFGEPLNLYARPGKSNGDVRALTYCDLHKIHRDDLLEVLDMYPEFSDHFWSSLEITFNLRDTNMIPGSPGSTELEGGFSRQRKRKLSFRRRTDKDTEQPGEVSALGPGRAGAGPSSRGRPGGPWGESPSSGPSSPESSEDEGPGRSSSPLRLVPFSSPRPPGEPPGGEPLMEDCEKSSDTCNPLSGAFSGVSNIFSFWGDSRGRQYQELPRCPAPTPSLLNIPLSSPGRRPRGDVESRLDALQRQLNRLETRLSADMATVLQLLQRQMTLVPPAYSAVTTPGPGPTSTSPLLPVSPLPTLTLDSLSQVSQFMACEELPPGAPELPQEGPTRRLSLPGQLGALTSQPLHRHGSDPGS

[5] = target: T1, Tyrosine-protein kinase SYK
Rattus norvegicus [6] = assay: Dose normalized AUC in Sprague-Dawley rat at 1 mg/kg, iv administered as cassette dosing; assay type: ADME, organism-based; design: dose 1 mg/kg, route intravenous; conditions: in vivo
Procedure, shortened: (§1)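 Rat PK: i.v. 1 mg/kg in NMP/PEG200 (3:7); p.o. 3 mg/kg in CMC/water/Tween (0.5:99:0.5). Exposure values dose normalized.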

[7] = Volume of distribution at steady state in Sprague-Dawley rat at 1 mg/kg, iv and 3 mg/kg, po administered as cassette dosing; assay type: ADME, organism-based; conditions: in vivo, read-out: Vdss
Procedure, shortened: (§2)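 Rats were dosed i.v. at 1 mg/kg in NMP/PEG200 (3:7) and p.o. at 3 mg/kg in CMC/water/Tween (0.5:99:0.5). PK parameters were derived from blood concentration–time curves for both routes.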

hERG (KCNH2) [8] = target: T2, hERG (KCNH2) (Homo sapiens, UniProt Q12809); assay: Inhibition of human ERG at 10 uM by manual patch clamp assay relative to control
T2 sequence (Q12809 whole entry): as above

[9] = Clearance in Sprague-Dawley rat at 1 mg/kg, iv and 3 mg/kg, po administered as cassette dosing; assay type: ADME, organism-based; conditions: in vivo; procedure, shortened: as §1
Rattus norvegicus [10] = assay: Dose normalized AUC in Sprague-Dawley rat at 3 mg/kg, po administered as cassette dosing; assay type: ADME, organism-based; design: dose 3 mg/kg, route oral; conditions: in vivo; procedure, shortened: as §1
Rattus norvegicus [11] = assay: Dose normalized Cmax in Sprague-Dawley rat at 1 mg/kg, iv and 3 mg/kg, po administered as cassette dosing; assay type: ADME, organism-based; conditions: in vivo; procedure, shortened: as §1
[12] = Oral bioavailability in Sprague-Dawley rat at 3 mg/kg administered as cassette dosing; assay type: ADME, organism-based; conditions: in vivo; procedure, shortened: as §2
[13] = Mean residence time in Sprague-Dawley rat at 1 mg/kg, iv and 3 mg/kg, po administered as cassette dosing; assay type: ADME, organism-based; conditions: in vivo; procedure, shortened: as §2
hERG (KCNH2) [14] = target: T2, hERG (KCNH2); assay: Inhibition of human ERG at 3 uM by manual patch clamp assay relative to control
Hepatocyte [15] = assay: Metabolic stability in human hepatocytes assessed as compound remaining; assay type: ADME, cell-based
Hepatocyte [16] = assay: Metabolic stability in rat hepatocytes assessed as compound remaining; assay type: ADME, cell-based
[17] = Metabolic stability in dog hepatocytes assessed as compound remaining; assay type: ADME, cell-based, Canis lupus familiaris, Hepatocyte
[18] = Metabolic stability in monkey hepatocytes assessed as compound remaining; assay type: ADME, cell-based, Macaca mulatta, Hepatocyte; conditions: rhesus monkey
[19] = Metabolic stability in monkey liver assessed as formation of 2-(7-(3-((1R,2S)-2-aminocyclohexylamino)-6-carbamoyl-1,2,4-triazin-5-ylamino)-3-oxo-3H-indol-2-ylamino)-3-mercaptopropanoic acid at 10 to 20 uM after 8 to 18 hrs; assay type: ADME, tissue-based, Macaca mulatta; conditions: rhesus monkey
Procedure, shortened: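 Freshly excised monkey liver was cut into 230 μm slices from 8 mm cores. Four slices per vessel were preincubated 1 h at 37 °C in Williams medium E with 10% FBS, glucose, insulin, hydrocortisone, methionine, gentamycin and amphotericin B, under 75% O2/5% CO2/20% N2 with rotation. Compound was added at 10 or 20 μM (from 2 mM DMSO stock) for 8 or 18 h, then quenched with cold acetonitrile.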

[20] = Mus musculus, C57BL/6, Bone marrow cell

| SMILES | IC50 [1] [nM] | IC50 [2] [nM] | IC50 [5] [nM] | IC50 [3, 20] [nM] | IC50 [4] [nM] | further results |
| --- | --- | --- | --- | --- | --- | --- |
| NC(=O)c1nnc(N[C@@H]2CCCC[C@@H]2N)nc1Nc1cccc2[nH]ccc12 | 14 | 177 |  | 5270 | 3700 | AUC/dose (Rattus norvegicus [6]): 522 nM·h; Vd [7]: 10.3 L/kg; clearance [9]: 83 mL/min/kg; AUC/dose (Rattus norvegicus [10]): 19 nM·h; Cmax/dose (Rattus norvegicus [11]): 4 nM; bioavailability [12]: 4%; MRT [13]: 2.1 h |
| NC(=O)c1ccc(N[C@@H]2CCCC[C@@H]2N)nc1Nc1cccc(-n2nccn2)c1 | 445 |  | 19 | 2600 |  |  |
| NC(=O)c1nnc(N[C@@H]2CCCC[C@@H]2N)nc1Nc1cccc(-n2nccn2)c1 |  |  |  | 811 | 3700 |  |
| N[C@H]1CCCC[C@H]1Nc1cc2nc[nH]c(=O)c2c(Nc2cccc(-n3nccn3)c2)n1 |  |  |  | 249 |  |  |
| NC(=O)c1cnc(N[C@@H]2CCCC[C@@H]2N)nc1Nc1cccc(-n2nccn2)c1 |  |  |  | 5850 |  |  |
| NC(=O)c1cnc(N[C@@H]2CCCC[C@@H]2NC(=O)OCc2ccccc2)nc1Nc1cccc2cc[nH]c12 |  |  |  |  |  | Stability (Hepatocyte [15]): 2.1%; Stability (Hepatocyte [16]): 2.6%; Stability [17]: 8.4%; Stability [18]: 13% |
| c1cn2cc(-c3ccc4cn[nH]c4c3)nc(Nc3ccc(N4CCOCC4)cc3)c2n1 [ENTOSPLETINIB] |  |  |  |  |  | IC50 ([3]; bone marrow cell): 582 nM |
| N[C@H]1COCC[C@H]1Nc1cc2cc[nH]c(=O)c2c(Nc2cccc3cc[nH]c23)n1 |  |  |  | 3520 |  |  |
| NC(=O)c1nnc(N[C@@H]2CCCC[C@@H]2N)nc1Nc1cccc2c1N=C(NC(CS)C(=O)O)C2=O (stereo partly drawn) |  |  |  |  |  | Drug metabolism [19]: 0.9 µg |

The next lines start with results.

| IC50 [1] [nM] | IC50 [2] [nM] | IC50 [5] [nM] | SMILES | IC50 [3, 20] [nM] | IC50 [4] [nM] | further results |
| --- | --- | --- | --- | --- | --- | --- |
| 170 | 782 | 94 | NC(=O)c1cnc(N[C@@H]2CCCC[C@@H]2N)nc1Nc1cccc2cc[nH]c12 | > 10000 | > 30000 |  |
| 30 | 302 | 5 | NC(=O)c1ncc(N[C@@H]2CCCC[C@@H]2N)nc1Nc1cccc2cc[nH]c12 | 5270 | 8100 | AUC/dose (Rattus norvegicus [6]): 1610 nM·h; Vd [7]: 12.3 L/kg; inhibition at 10 µM (hERG (KCNH2) [8]): 50%; clearance [9]: 28 mL/min/kg; AUC/dose (Rattus norvegicus [10]): 1523 nM·h; Cmax/dose (Rattus norvegicus [11]): 108 nM; bioavailability [12]: 95%; MRT [13]: 7.2 h; inhibition at 3 µM (hERG (KCNH2) [14]): 13% |
| 438 |  | 165 | NC(=O)c1ccc(N[C@@H]2CCCC[C@@H]2N)nc1Nc1cccc2cc[nH]c12 | > 10000 | > 30000 |  |
| 69 | 1790 | 1 | NC(=O)c1ncc(N[C@@H]2CCCC[C@@H]2N)nc1Nc1cccc(-n2nccn2)c1 | 2110 | 10000 |  |
